What all share (format): functional, organism-based
For one assay, the system named is Escherichia coli. The experiment in a line: Antibacterial activity against Escherichia coli by broth macrodilution method. In short, it runs like this:
(§1)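 Broth macrodilution as in the antifungal test (NCCLS M27-P guideline). The medium was changed to Luria-Bertani (10 g/L Bactotryptone, 5 g/L Bactoyeast, 10 g/L NaCl, pH 7.5), and incubation was at 37 °C for 24 h.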

Assay [1] relates to Staphylococcus aureus. The experiment in a line: Antibacterial activity against Staphylococcus aureus by broth macrodilution method. In short, it runs like this:
as §1

The next assay has as its system Candida albicans. The experiment in a line: Antifungal activity against Candida albicans by broth macrodilution method. The essentials: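 Broth macrodilution following NCCLS document M27-P guidelines for antifungal susceptibility testing of yeast.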
The subject of assay [2] is Staphylococcus aureus. As to the kind of experiment: Antibacterial activity against Staphylococcus aureus at 100 ug/mL by broth macrodilution method.

The source made the active and inactive calls. The rule behind the calls is not given here.

For `C/C(=C\CCc1ccoc1)C[C@H](O)C[C@@H](C)CCCc1ccoc1`, the result in the assay on Escherichia coli, in the assay with Staphylococcus aureus [1] and in the assay on Candida albicans was inactive.
With `COC(=O)/C(C)=C/CC/C(=C/CC/C(C)=C/CC/C(C)=C/CCc1ccoc1)C(=O)O`, the result in the assay on Escherichia coli and in the assay with Candida albicans was inactive. Also, the result in the assay with Staphylococcus aureus [2] was Active.
In the case of `C[C@H](CCCc1ccoc1)CC(=O)C[C@@H](C)CCCc1ccoc1`, the result in the assay with Escherichia coli, in the assay with Staphylococcus aureus [1] and in the assay on Candida albicans was inactive.
As for `C/C(=C\CCc1ccoc1)CC(=O)C[C@@H](C)CCCc1ccoc1`, the result in the assay with Escherichia coli, with Staphylococcus aureus [1] and with Candida albicans was inactive.
For `COC(=O)/C(=C\CC/C(C)=C/CC/C(C)=C/CCc1ccoc1)CC/C=C(\C)C(=O)O`, the outcome in the assay with Escherichia coli, with Staphylococcus aureus [1] and with Candida albicans was inactive.
As to `C/C(=C\CCc1ccoc1)CC/C=C(\C)CCCC1=CC(=O)OC1`, the result in the assay on Escherichia coli, in the assay with Staphylococcus aureus [1] and in the assay with Candida albicans was inactive.
`C/C(=C\CCc1ccoc1)CC/C=C(\C)CCCc1ccoc1`: the outcome with Escherichia coli, with Staphylococcus aureus [1] and in the assay on Candida albicans was inactive.

For the origin of these results see ChEMBL document CHEMBL1800041, “Bioactive terpenes from Spongia officinalis” (J Nat Prod, 2011).
